# Compound activity: PubChem, Broad Institute
# DENV2 CPE: inhibitors of DENV2 cytopathic effect, primary screen, cell-based, plate reader, single concentration; DENV2-infected cells, cytopathic effect rescue; CPE inhibition, % at 9.99 µM; hit rate 1.7% among 350,000; in the data active = CPE inhibition above about 20%, passing the limit was not always enough; inconclusive = no clear call, values can overlap the other calls; tested in BHK-21 cells;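 note: 0% = median of neutral control wells and 100% = median of positive control wells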
# E-sel inducer: E-selectin induction in HUVECs, primary screen, imaging, HUVEC, immunofluorescence imaging, single point; hit rate 0.37% among 260,000; activation, % at 7.58 µM; normalized: neutral wells 0, TNF-alpha wells 100; P16581;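 active = mean E-selectin-positive cell signal at least 10% of the positive control, reached in at least 60% of replicates, without over 20% cell loss; inconclusive = no rule given, readout overlaps actives, possibly toxicity-flagged; inactive = the rest, including those meeting only one limit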
# Target sequence (P16581 whole entry, looked up): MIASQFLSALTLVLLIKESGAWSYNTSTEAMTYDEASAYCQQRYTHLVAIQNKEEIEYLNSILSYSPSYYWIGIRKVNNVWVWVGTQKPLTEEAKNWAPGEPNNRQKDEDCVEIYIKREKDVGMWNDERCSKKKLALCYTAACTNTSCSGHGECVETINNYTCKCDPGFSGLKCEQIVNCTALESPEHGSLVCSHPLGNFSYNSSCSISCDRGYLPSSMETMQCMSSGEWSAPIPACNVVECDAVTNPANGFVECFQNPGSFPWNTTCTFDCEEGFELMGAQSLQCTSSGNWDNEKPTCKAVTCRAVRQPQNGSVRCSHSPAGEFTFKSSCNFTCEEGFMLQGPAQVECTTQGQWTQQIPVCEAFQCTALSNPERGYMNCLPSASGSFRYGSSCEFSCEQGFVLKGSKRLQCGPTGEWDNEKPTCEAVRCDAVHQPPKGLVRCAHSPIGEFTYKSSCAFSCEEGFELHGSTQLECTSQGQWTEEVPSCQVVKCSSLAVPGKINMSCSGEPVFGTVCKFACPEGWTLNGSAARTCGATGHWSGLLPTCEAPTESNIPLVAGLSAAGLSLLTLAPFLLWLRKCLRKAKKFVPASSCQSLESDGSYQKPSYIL
#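 Read-out basis: % PE-positive cells; Test system: HUVEC primary endothelial cells; Technique: immunofluorescence imaging; Dosing: single-point compound dose.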
# C2C12 statin: suppressors of statin myotoxicity in C2C12 myotubes, primary screen, cell-based, single point, plate reader. rescue of ATP level, % at 7.49 µM. hit rate 0.78% among 330,000. C2C12 myotubes + simvastatin, ATP luminescence, 48 h; scaled: DMSO 0, geranylgeraniol control 100;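 active = mean ATP rescue above about 67%, or every replicate alone reaching that limit, limit read from the data, passing the limit was not always enough; inconclusive = no clear call, values can overlap the other calls; inactive = mean under the limit and some replicate under it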;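 note: myotubes were challenged with 10 µM simvastatin during compound exposure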
# * hit, by the source's call; ? = inconclusive; . = not tested or not shown. This is a sample that favours compounds with a hit; in the whole collection about 2.2% have one here.
SMILES,DENV2 CPE,E-sel inducer,C2C12 statin
O=C1CCCC2=C1C(c1ccc(O)c(O)c1)Nc1ccc3ccccc3c12 (centres undefined),-4,0,.
CC(=O)C[C@@H](O)CC(=O)[C@@H]1OC(=O)CCCCC/C=C/Cc2ccccc21,-11,0,92*
C[C@@H]1CN([C@@H](C)CO)C(=O)c2cc(NS(=O)(=O)c3ccc(F)cc3)ccc2O[C@H]1CN(C)C(=O)Nc1ccc(F)cc1,0,0,-18
Cc1noc(C)c1NC(=O)N1C[C@@H](O)COC[C@@H]2O[C@H](CC(=O)N3CCc4ccccc4C3)CC[C@H]21,5,0,14
C[C@@H]1CN([C@H](C)CO)C(=O)c2cc(NC(=O)Nc3cccc4ccccc34)ccc2O[C@@H](C)CCCCO[C@@H]1CN(C)C(=O)C1CCCCC1,19,1,.
CN1C(=O)c2cc(NC(=O)Nc3ccccc3F)ccc2OC[C@H]2O[C@H](CC(=O)NCc3ccc(-c4ccccc4)cc3)CC[C@@H]21,?,0,-5
C[C@@H]1CCCCO[C@@H](CN(C)C(=O)CCCN(C)C)[C@@H](C)CN([C@@H](C)CO)C(=O)c2cc(NC(=O)C3CCCCC3)ccc2O1,3,0,.
COCC(=O)N1CC[C@@H]2[C@H]1c1cc(-c3cccc(C#N)c3)ccc1N[C@@H]2CO,-3,0,-8
COc1ccccc1NC(=O)N[C@H]1CC[C@@H](CCNS(=O)(=O)c2ccc(Cl)cc2)O[C@@H]1CO,0,0,5
CC(NC(=O)CCc1ccccc1)c1ccc2c(c1)OCO2 (centres undefined),29*,-1,3
CCOC(=O)C(NC(=O)Nc1ccc(Cl)cn1)(Oc1ccc(F)cc1)C(F)(F)F (centres undefined),78*,.,11
O=C(C1CCOCC1)N1CC(=O)N2[C@H](C1)[C@@H](c1ccc(-c3ccccc3F)cc1)[C@@H]2CO,23*,1,.
C[C@@H]1CN([C@H](C)CO)C(=O)Cc2cc(NS(=O)(=O)c3cn(C)cn3)ccc2O[C@@H]1CN(C)Cc1ccc(-c2ccccc2)cc1,5,1,82*
Cn1c(N)c(C(=O)N/N=C/c2ccccc2)sc1=S,-6,1,.
Cn1cnc(S(=O)(=O)N2C[C@@H](O)COC[C@@H]3O[C@@H](CC(=O)NC4CCCC4)CC[C@H]32)c1,114*,0,13
COc1cc(C(=O)Oc2cccc(C)c2)cc(OC)c1OC,.,.,117*
COc1cccc(C(=O)Nc2ccc3c(c2)C(=O)N(C)[C@@H]2CC[C@H](CC(=O)NCc4ccccc4F)O[C@@H]2CO3)c1,.,0,-13
C[C@H](CO)N1C[C@H](C)[C@@H](CN(C)C(=O)Nc2ccccc2)Oc2c(cccc2N(C)C)C1=O,2,0,-16
COc1ccc(C#Cc2ccc([C@H]3[C@H](CO)N4CCCCN(C(=O)c5ccncc5)C[C@@H]34)cc2)cc1,47*,-1,-8
COC(=O)c1cccc(NC(=O)Nc2ccccc2OC)c1,3,.,.
Cc1ccc(NC(=O)c2ccc3c(c2)OCO3)cc1Cl,22*,.,-27
Cc1ccccc1-c1ccc([C@H]2[C@H]3CN(S(C)(=O)=O)CC(=O)N3[C@H]2CO)cc1,-11,0,.
C[C@H](CO)N1C[C@H](C)[C@H](CN(C)C(=O)c2ccc3c(c2)OCO3)Oc2ncc(C#CCN(C)C)cc2C1=O,25*,1,2
O=C(CC(NS(=O)(=O)c1ccc(Cl)cc1)c1ccco1)NCc1ccco1 (centres undefined),.,.,14
C[C@H]1CN([C@@H](C)CO)C(=O)c2cccc(NC(=O)C3CCOCC3)c2O[C@@H]1CN(C)Cc1ccc(C(=O)O)cc1,11,0,-10
SMILES,DENV2 CPE,E-sel inducer,C2C12 statin
CC1=C([C@H](O)CCc2ccccc2)[C@H](CO)n2c(=O)n(-c3ccccc3)c(=O)n2C1,36*,.,.
Cc1noc(C)c1NC(=O)N(C)C[C@@H]1OCCCC[C@@H](C)Oc2ccc(NC(=O)Nc3cccc4ccccc34)cc2C(=O)N([C@@H](C)CO)C[C@@H]1C,38*,.,.
C[C@@H]1CN([C@H](C)CO)C(=O)c2cccc(NS(=O)(=O)c3ccc(Cl)cc3)c2O[C@@H]1CN(C)Cc1ccc(C(=O)O)cc1,-6,6,.
Oc1cccc(NC(=S)Nc2ccccc2)c1,4,0,-25
O=C(c1c(F)cccc1F)N(Cc1ccccc1)Cc1ccccc1,-3,32*,-4
COCC(=O)Nc1ccc2c(c1)OC[C@@H](C)N(C(=O)COC)C[C@@H](C)[C@H](OC)CN(C)C2=O,53*,0,-3
C=CCN1C(=O)N/C(=C/c2ccccc2OCC(=O)Nc2ccc(F)cc2)C1=O,22*,2,.
CCC(=O)N1CCc2cc(S(=O)(=O)CCC(=O)N3CCc4ccccc4C3)ccc21,.,.,76*
O=C(N[C@@H]1CC[C@@H](CCNS(=O)(=O)c2ccc(F)cc2)O[C@H]1CO)c1cnccn1,51*,0,1
COc1ccc(NC(=O)N2CC(=O)N3[C@H](C2)[C@H](c2ccc(C4=CCCC4)cc2)[C@@H]3CO)cc1,2,0,.
Cc1cc(C(=O)Nc2ccc3c(c2)C(=O)N(C)[C@H]2CC[C@H](CC(=O)N[C@@H](C)c4ccccc4)O[C@H]2CO3)no1,-7,0,36
COc1ccc(-c2cc(C(=O)NCCCN3CCCC3=O)c3ccccc3n2)cc1,58*,0,-5
CN(C)C(=O)c1cccc(-c2ccc(C3[C@H]4CNC[C@@H]3N4Cc3cccnc3)cc2)c1 (some centres undefined),1,0,.
C[C@H]1CN([C@@H](C)CO)C(=O)Cc2cc(NC(=O)C3CC3)ccc2O[C@@H]1CN(C)C(=O)Nc1cccc2ccccc12,12,0,13
O=C(CC1CC1)N1CC2(C1)[C@H](c1ccccc1)[C@@H](CO)N2C(=O)c1cccnc1,-5,0,.
Cc1ccc(CNC(=O)c2cccc3c2C(=O)c2ccc(N4CCCCC4)cc2S3(=O)=O)cc1,.,0,30
CN(C)CC#Cc1ccc([C@H]2[C@@H](CO)N3CCCCN(CC4CC4)C[C@H]23)cc1,-6,0,.
COCC(=O)N(C)C[C@H]1Oc2cc(-c3ccc(F)cc3)ccc2S(=O)(=O)N([C@@H](C)CO)C[C@H]1C,-7,125*,6
CN(Cc1ccccc1)C(=O)c1ccc(NC(=O)Cc2ccc(NC(=O)C3CCN(C(=O)C4CCCCC4)CC3)cc2)cc1,10,3,-56
CC(C)C[C@@H](CN1CCCC1CN1C(=S)NC[C@@H]1Cc1ccc(O)cc1)N1C[C@H](Cc2ccc(O)cc2)N(CC2CCCCCC2)C1=S (some centres undefined),41*,0,-4
CCS(=O)(=O)N1CCC2(CC1)CN(C(=O)c1ccc(F)cc1)[C@H](CO)c1[nH]c3cc(OC)ccc3c12,-4,0,.
CCCOc1ccc(C(=O)NCc2ccco2)cc1,.,.,-8
Cc1cccc(S(=O)(=O)N2CC[C@@H]3[C@@H](CO)N(C)c4ccc(-c5ccccc5F)cc4[C@@H]32)c1,35*,-1,23
